Assay results published in ChEMBL document CHEMBL1129642, “Design, synthesis, and evaluation of 2 beta-alkenyl penam sulfone acids as inhibitors of beta-lactamases” (J Med Chem, 1996).

How the values were obtained:
[1] = (§1) Compound was tested for inhibition of TEM-3, class A of beta-lactamases.; set-up: species or system Escherichia coli
Beta-lactamase [2] = target: Beta-lactamase (Pseudomonas aeruginosa (strain ATCC 15692 / PAO1 / 1C / PRS 101 / LMG12228), UniProt P24735); test: Compound was tested for inhibition of Pseudomonas aeruginosa 18SH, class C of Beta-lactamase
Citrobacter freundii [3] = test: Compound was tested for inhibition of Citrobacter freundii 1928 in combination with Ceftriaxone; type: functional
Outline: (§2)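 MICs determined by serial 2-fold dilution in Mueller-Hinton broth with an inoculum of approximately 10⁵ cfu/mL. The test compound was combined with ceftriaxone.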

Escherichia coli [4] = test: (§3) Compound was tested for inhibition of pTEM-3 from Escherichia coli in combination with Ceftriaxone; outline: as §2
Beta-lactamase [5] = target: Beta-lactamase (Bacillus licheniformis, UniProt P00808); test: Compound was tested for inhibition of Bacillus licheniformis 749/C, class A of Beta-lactamase
Enterobacter cloacae [6] = test: Compound was tested for inhibition of Ent. cloacae 908R in combination with Ceftriaxone; type: functional; outline: as §2
Beta-lactamase [7] = target: Beta-lactamase (Citrobacter freundii, UniProt P05193); test: Compound was tested for inhibition of Citrobacter freundii 1928, class C of Beta-lactamase
[8] = Compound was tested for inhibition of Penicillin-binding protein 2x from Streptococcus pneumoniae
Outline: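 S. pneumoniae PBP 2x was assayed as recombinant soluble protein. IC₅₀ values are reported in µM.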

[9] = (§4) Compound was tested for inhibition of TEM-1, class A of beta-lactamases.; set-up: species or system Escherichia coli
Pseudomonas aeruginosa [10] = test: Compound was tested for inhibition of Pseudomonas aeruginosa 18SH in combination with Ceftriaxone; type: functional; outline: as §2
Escherichia coli [11] = test: (§5) Compound was tested for inhibition of pTEM-4 from Escherichia coli in combination with Ceftriaxone; outline: as §2
Beta-lactamase [12] = target: Beta-lactamase (Escherichia coli K-12, UniProt P00811); test: Compound was tested for inhibition of Escherichia coli AmpC, class C of Beta-lactamase
[13] = target: T1, Penicillin-binding protein 1B (Escherichia coli K-12, UniProt P02919); test: Compound was tested for inhibition of Penicillin-binding protein 1b from Escherichia coli.
T1 sequence (P02919 whole entry): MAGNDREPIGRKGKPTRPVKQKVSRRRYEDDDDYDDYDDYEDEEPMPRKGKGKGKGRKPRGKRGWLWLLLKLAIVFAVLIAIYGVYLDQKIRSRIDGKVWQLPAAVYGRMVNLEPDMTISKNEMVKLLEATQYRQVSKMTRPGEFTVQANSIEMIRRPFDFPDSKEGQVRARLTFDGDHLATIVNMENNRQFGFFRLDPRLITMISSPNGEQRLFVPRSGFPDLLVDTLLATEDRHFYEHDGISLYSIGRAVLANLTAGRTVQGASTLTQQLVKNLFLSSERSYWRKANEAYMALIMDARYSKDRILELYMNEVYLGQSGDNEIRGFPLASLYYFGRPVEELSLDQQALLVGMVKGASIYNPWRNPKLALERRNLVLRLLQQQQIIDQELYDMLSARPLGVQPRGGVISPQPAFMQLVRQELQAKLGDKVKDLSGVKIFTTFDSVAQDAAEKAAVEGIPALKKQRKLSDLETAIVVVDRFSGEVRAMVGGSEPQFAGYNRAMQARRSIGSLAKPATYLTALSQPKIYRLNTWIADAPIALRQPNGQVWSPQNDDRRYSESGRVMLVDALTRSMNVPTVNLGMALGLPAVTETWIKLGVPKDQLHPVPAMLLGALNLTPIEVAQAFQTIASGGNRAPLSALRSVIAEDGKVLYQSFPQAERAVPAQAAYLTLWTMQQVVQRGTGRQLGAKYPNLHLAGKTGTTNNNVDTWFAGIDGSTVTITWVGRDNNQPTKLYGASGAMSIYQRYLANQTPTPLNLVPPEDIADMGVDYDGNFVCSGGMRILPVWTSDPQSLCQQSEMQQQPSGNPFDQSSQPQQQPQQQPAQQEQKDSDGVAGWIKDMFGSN
Outline: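 Penicillin binding was assayed on membrane fragments from E. coli W3110 or S. aureus Schoch, using ¹⁴C-labeled benzylpenicillin as the probe. IC₅₀ values are reported in µM.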

[14] = as §4; type: functional, Escherichia coli
[15] = as §1; type: functional, Escherichia coli
[16] = (§6) Compound was tested for inhibition of pTEM-4 from Escherichia coli in combination with Ceftriaxone (not active).; type: functional
Bacillus licheniformis = test: Compound was tested for inhibition of Bacillus licheniformis 749/C, class A of beta-Lactamases.; type: functional, organism-based
Citrobacter freundii [17] = test: Compound was tested for inhibition of Citrobacter freundii 1928 in combination with Ceftriaxone (expressed in MIC).; type: functional, organism-based
Pseudomonas aeruginosa [18] = test: Compound was tested for inhibition of Pseudomonas aeruginosa 18SH in combination with Ceftriaxone (expressed in MIC).; type: functional, organism-based; outline: as §2
Enterobacter cloacae [19] = test: Compound was tested for inhibition of Ent. cloacae 908R in combination with Ceftriaxone (expressed in MIC).; type: functional, organism-based; outline: as §2
[20] = (§7) Compound was tested for inhibition of pTEM-3 from Escherichia coli in combination with Ceftriaxone (expressed in MIC).; type: functional
[21] = target: Penicillin-binding protein 4 (Staphylococcus aureus, UniProt P72355); test: Compound was tested for inhibition of Penicillin-binding protein 4 from Staphylococcus aureus (Schoch).
[22] = as §6; outline: as §2
[23] = Compound was tested for inhibition of Penicillin-binding protein 1 from Staphylococcus aureus (Schoch).
[24] = as §7; outline: as §2
[25] = target: Peptidoglycan D,D-transpeptidase MrdA (Escherichia coli K-12, UniProt P0AD65); test: Compound was tested for inhibition of Penicillin-binding protein 2 from Escherichia coli.
[26] = as §5; type: functional; outline: as §2
[27] = as §3; type: functional; outline: as §2

Sequence of Beta-lactamase (Pseudomonas aeruginosa (strain ATCC 15692 / PAO1 / 1C / PRS 101 / LMG12228), UniProt P24735) (P24735 whole entry): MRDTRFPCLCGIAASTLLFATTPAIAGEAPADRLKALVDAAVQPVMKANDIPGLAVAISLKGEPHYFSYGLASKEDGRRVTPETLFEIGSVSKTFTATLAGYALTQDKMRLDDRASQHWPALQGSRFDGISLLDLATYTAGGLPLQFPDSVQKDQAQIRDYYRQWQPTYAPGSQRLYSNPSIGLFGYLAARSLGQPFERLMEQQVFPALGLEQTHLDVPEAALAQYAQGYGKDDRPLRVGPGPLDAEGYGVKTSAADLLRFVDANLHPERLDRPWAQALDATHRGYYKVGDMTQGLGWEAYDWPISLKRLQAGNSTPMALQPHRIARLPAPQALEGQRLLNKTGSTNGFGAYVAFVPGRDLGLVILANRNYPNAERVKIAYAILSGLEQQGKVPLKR
Sequence of Beta-lactamase (Bacillus licheniformis, UniProt P00808) (P00808 whole entry): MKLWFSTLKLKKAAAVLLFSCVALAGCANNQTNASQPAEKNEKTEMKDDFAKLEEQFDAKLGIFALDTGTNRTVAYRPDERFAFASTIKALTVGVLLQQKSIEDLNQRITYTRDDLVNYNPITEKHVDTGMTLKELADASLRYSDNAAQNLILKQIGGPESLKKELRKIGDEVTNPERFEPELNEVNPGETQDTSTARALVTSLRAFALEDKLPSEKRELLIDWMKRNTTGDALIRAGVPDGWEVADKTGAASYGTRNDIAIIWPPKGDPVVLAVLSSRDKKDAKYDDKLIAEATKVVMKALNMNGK
Sequence of Beta-lactamase (Escherichia coli K-12, UniProt P00811) (P00811 whole entry): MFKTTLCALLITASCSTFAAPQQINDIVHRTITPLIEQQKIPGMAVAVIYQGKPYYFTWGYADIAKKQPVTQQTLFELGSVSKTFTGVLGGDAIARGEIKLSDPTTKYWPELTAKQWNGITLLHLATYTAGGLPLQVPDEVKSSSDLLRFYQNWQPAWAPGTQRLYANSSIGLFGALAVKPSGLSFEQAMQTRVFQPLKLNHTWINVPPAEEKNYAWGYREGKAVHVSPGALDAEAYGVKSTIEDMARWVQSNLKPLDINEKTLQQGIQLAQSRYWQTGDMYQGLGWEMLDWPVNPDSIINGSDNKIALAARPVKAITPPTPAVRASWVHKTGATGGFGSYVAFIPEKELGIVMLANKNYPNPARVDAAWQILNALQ
Sequence of Beta-lactamase (Citrobacter freundii, UniProt P05193) (P05193 whole entry): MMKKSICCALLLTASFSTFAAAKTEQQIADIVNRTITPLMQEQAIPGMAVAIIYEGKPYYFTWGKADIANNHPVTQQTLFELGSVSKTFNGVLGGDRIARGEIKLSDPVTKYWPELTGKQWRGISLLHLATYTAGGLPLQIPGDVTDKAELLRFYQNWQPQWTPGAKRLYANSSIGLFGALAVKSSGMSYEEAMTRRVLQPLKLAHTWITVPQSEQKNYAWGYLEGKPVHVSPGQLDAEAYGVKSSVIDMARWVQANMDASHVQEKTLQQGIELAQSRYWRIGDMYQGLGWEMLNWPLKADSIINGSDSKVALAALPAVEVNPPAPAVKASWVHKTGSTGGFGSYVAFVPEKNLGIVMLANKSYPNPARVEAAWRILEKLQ
Sequence of Penicillin-binding protein 4 (P72355 whole entry): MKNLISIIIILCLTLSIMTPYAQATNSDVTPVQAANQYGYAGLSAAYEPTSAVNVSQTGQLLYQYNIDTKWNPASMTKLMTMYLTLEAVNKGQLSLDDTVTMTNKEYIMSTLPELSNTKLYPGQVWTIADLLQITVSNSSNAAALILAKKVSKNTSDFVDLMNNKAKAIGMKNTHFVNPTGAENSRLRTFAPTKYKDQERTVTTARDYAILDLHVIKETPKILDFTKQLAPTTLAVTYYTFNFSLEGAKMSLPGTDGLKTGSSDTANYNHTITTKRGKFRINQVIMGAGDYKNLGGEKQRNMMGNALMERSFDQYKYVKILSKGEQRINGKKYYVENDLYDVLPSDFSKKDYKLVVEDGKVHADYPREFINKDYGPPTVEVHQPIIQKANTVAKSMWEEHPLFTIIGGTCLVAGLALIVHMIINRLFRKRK
Sequence of Peptidoglycan D,D-transpeptidase MrdA (P0AD65 whole entry): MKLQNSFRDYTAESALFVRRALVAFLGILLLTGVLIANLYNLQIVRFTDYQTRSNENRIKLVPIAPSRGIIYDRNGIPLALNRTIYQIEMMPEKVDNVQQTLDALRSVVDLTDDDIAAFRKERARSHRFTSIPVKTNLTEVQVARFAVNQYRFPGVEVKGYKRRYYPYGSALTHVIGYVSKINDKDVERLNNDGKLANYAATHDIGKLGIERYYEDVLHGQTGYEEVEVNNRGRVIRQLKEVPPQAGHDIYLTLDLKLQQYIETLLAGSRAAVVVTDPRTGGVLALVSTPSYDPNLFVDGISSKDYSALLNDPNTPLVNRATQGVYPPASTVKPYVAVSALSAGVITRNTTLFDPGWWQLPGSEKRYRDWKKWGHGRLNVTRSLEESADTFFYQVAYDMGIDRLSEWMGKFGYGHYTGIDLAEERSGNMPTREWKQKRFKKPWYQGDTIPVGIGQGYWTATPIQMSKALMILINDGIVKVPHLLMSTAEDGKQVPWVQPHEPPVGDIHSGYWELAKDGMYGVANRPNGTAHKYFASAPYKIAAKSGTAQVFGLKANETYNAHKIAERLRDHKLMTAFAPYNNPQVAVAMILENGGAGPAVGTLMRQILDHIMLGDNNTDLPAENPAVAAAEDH

Work on `C[C@]1(/C=C/c2cncs2)[C@H](C(=O)O)N2C(=O)C[C@H]2S1(=O)=O` yielded an IC50 [1] of 0.16 µM, an IC50 (Beta-lactamase [2]) of 0.54 µM and an MIC (Citrobacter freundii [3]) of 8 µg/mL. The MIC (Escherichia coli [4]) was 1 µg/mL, the IC50 (Beta-lactamase [5]) was 5.4 µM and the MIC (Enterobacter cloacae [6]) was > 16 µg/mL. It also gave an IC50 (Beta-lactamase [7]) of 1.3 µM, an IC50 [8] of 50 µM and an IC50 [9] of 8.5 µM. For the same compound, the MIC (Pseudomonas aeruginosa [10]) was 16 µg/mL, the MIC (Escherichia coli [11]) was 4 µg/mL and the IC50 (Beta-lactamase [12]) was 45 µM. For the same compound, the IC50 [13] was > 10000 µM.
`C[C@]1(/C=C\c2cncs2)[C@H](C(=O)[O-])N2C(=O)C[C@H]2S1(=O)=O.[Na+]` gave an IC50 [1] of 0.054 µM, an IC50 (Beta-lactamase [2]) of 8.9 µM and an MIC (Citrobacter freundii [3]) of 16 µg/mL. For the same compound, the MIC (Escherichia coli [4]) was 0.5 µg/mL, the IC50 (Beta-lactamase [5]) was 0.54 µM and the MIC (Enterobacter cloacae [6]) was 16 µg/mL. The IC50 (Beta-lactamase [7]) was 0.41 µM, the IC50 [8] was 4.8 µM and the IC50 [9] was 13 µM. The MIC (Pseudomonas aeruginosa [10]) was > 16 µg/mL, the MIC (Escherichia coli [11]) was 4 µg/mL and the IC50 (Beta-lactamase [12]) was 2.7 µM. The IC50 [13] was > 10000 µM.
In the case of `CC(=O)/C=C\[C@@]1(C)[C@H](C(=O)O)N2C(=O)C[C@H]2S1(=O)=O`, the IC50 [14] is reported as 10 µM, the IC50 [15] is reported as 0.42 µM and the MIC [16] is reported as 2 µg/mL. The IC50 (Bacillus licheniformis) was 3.9 µM, the MIC (Citrobacter freundii [17]) was 1 µg/mL and the MIC (Pseudomonas aeruginosa [18]) was 32 µg/mL. The MIC (Enterobacter cloacae [19]) was 2 µg/mL and the MIC [20] was 0.25 µg/mL.
With `C[C@]1(/C=C/C[n+]2ccccc2)[C@H](C(=O)O)N2C(=O)C[C@H]2S1(=O)=O` the IC50 [21] was 15 µM, the IC50 [1] was 0.14 µM and the IC50 (Beta-lactamase [2]) was 75 µM. The MIC [22] was 0.5 µg/mL, the IC50 [23] was 15 µM and the MIC (Pseudomonas aeruginosa [18]) was > 16 µg/mL. It also gave an IC50 (Beta-lactamase [5]) of 1.8 µM, an MIC [24] of 0.25 µg/mL and an IC50 (Beta-lactamase [7]) of 16 µM. The MIC (Enterobacter cloacae [19]) was 8 µg/mL, the IC50 [9] was 3.6 µM and the IC50 [25] was 297 µM. For the same compound, the IC50 (Beta-lactamase [12]) was 330 µM and the IC50 [13] was > 10000 µM.
With `CON(C)C(=O)/C=C\[C@@]1(C)[C@H](C(=O)[O-])N2C(=O)C[C@H]2S1(=O)=O.[Na+]` the IC50 [14] was 12 µM, the MIC [26] was 2 µg/mL and the IC50 [15] was 0.18 µM. For the same compound, the IC50 (Bacillus licheniformis) was 4.4 µM, the MIC (Citrobacter freundii [3]) was 8 µg/mL and the MIC (Enterobacter cloacae [6]) was 16 µg/mL. For the same compound, the MIC (Pseudomonas aeruginosa [10]) was > 16 µg/mL and the MIC [27] was 0.5 µg/mL.
With `C[C@]1(/C=C\C#N)[C@H](C(=O)O)N2C(=O)C[C@H]2S1(=O)=O` the IC50 (Bacillus licheniformis) was 0.32 µM, the MIC (Citrobacter freundii [17]) was 2 µg/mL and the MIC (Pseudomonas aeruginosa [18]) was 16 µg/mL. The MIC (Enterobacter cloacae [19]) was 4 µg/mL.
In the case of `C[C@]1(C=CCO)[C@H](C(=O)[O-])N2C(=O)C[C@H]2S1(=O)=O.[Na+]`, the IC50 [14] is reported as 6.5 µM, the MIC [26] is reported as 2 µg/mL and the IC50 [15] is reported as 0.6 µM. It also gave an IC50 (Bacillus licheniformis) of 3.6 µM, an MIC (Citrobacter freundii [3]) of 8 µg/mL and an MIC (Enterobacter cloacae [6]) of 8 µg/mL. The MIC (Pseudomonas aeruginosa [10]) was 16 µg/mL and the MIC [27] was 0.5 µg/mL.
`C[C@]1(/C=C\c2ccccn2)[C@H](C(=O)[O-])N2C(=O)C[C@H]2S1(=O)=O.[Na+]` gave an IC50 [21] of 15 µM, an IC50 [1] of 0.092 µM and an IC50 (Beta-lactamase [2]) of 15 µM. The MIC (Citrobacter freundii [3]) was 8 µg/mL, the IC50 [23] was 15 µM and the MIC (Escherichia coli [4]) was 1 µg/mL. For the same compound, the IC50 (Beta-lactamase [5]) was 2.3 µM, the MIC (Enterobacter cloacae [6]) was 32 µg/mL and the IC50 (Beta-lactamase [7]) was 1 µM. For the same compound, the IC50 [8] was 4.5 µM, the IC50 [9] was 19 µM and the MIC (Pseudomonas aeruginosa [10]) was > 16 µg/mL. For the same compound, the MIC (Escherichia coli [11]) was 4 µg/mL, the IC50 (Beta-lactamase [12]) was 46 µM and the IC50 [13] was > 10000 µM.
